Source: ChEMBL document CHEMBL1125497, “Synthesis and anticonvulsant activity of enaminones” (J Med Chem, 1992)

Assays:
[1] = Antiepileptic activity in male CF1 mice 30 min after administration measured in neurological toxicity (Tox) test at a dose of 300 mg/kg (no. of animals treated /protected); activity value is 0/4; assay type: functional, Mus musculus
[2] = Antiepileptic activity in male CF1 mice 30 min after administration measured in maximum electroshock seizure(MES) test at a dose of 300 mg/kg (no. of animals treated /protected); activity value is 1/1; assay type: functional, Mus musculus
[3] = Antiepileptic activity in male CF1 mice 30 min after administration measured in subcutaneous pentylenetetrazole (scMet) test at a dose of 300 mg/kg (no. of animals treated /protected); activity value is 1/1; assay type: functional, Mus musculus
[4] = Antiepileptic activity in male CF1 mice 4 hr after administration measured in neurological toxicity (Tox) test at a dose of 300 mg/kg (no. of animals treated /protected); activity value is 0/2; assay type: functional, Mus musculus
[5] = Antiepileptic activity in male CF1 mice 4 hr after administration measured in maximum electroshock seizure(MES) test at a dose of 300 mg/kg (no. of animals treated /protected); activity value is 1/1; assay type: functional, Mus musculus
[6] = Antiepileptic activity in male CF1 mice 4 hr after administration measured in subcutaneous pentylenetetrazole (scMet) test at a dose of 300 mg/kg; activity value is 0/1; assay type: functional, Mus musculus
[7] = Dose at which anticonvulsant activity was observed in mice; assay type: functional, Mus musculus
[8] = Antiepileptic activity in male CF1 mice 30 min after administration measured in neurological toxicity (Tox) test at a dose of 300 mg/kg (no. of animals treated /protected); activity value is 2/4; assay type: functional, Mus musculus
[9] = Antiepileptic activity in male CF1 mice 4 hr after administration measured in maximum electroshock seizure(MES) test at a dose of 30 mg/kg (no. of animals treated /protected); activity value is 0/1; assay type: functional, Mus musculus
[10] = Antiepileptic activity in male CF1 mice 30 min after administration measured in maximum electroshock seizure(MES) test at a dose of 30 mg/kg (no. of animals treated /protected); activity value is 0/1; assay type: functional, Mus musculus
[11] = Antiepileptic activity in male CF1 mice 4 hr after administration measured in subcutaneous pentylenetetrazole (scMet) test at a dose of 30 mg/kg; activity value is 0/1; assay type: functional, Mus musculus
[12] = Antiepileptic activity in male CF1 mice 4 hr after administration measured in neurological toxicity (Tox) test at a dose of 30 mg/kg (no. of animals treated /protected); activity value is 0/2; assay type: functional, Mus musculus
[13] = Antiepileptic activity in male CF1 mice 30 min after administration measured in subcutaneous pentylenetetrazole (scMet) test at a dose of 30 mg/kg (no. of animals treated /protected); activity value is 1/1; assay type: functional, Mus musculus
[14] = Antiepileptic activity in male CF1 mice 4 hr after administration measured in subcutaneous pentylenetetrazole (scMet) test at a dose of 300 mg/kg (no. of animals treated /protected); activity value is 0/1; assay type: functional, Mus musculus
[15] = Antiepileptic activity in male CF1 mice 30 min after administration measured in subcutaneous pentylenetetrazole (scMet) test at a dose of 300 mg/kg (no. of animals treated /protected); activity value is 0/1; assay type: functional, Mus musculus
[16] = Antiepileptic activity in male CF1 mice 4 hr after administration measured in maximum electroshock seizure(MES) test at a dose of 300 mg/kg (no. of animals treated /protected); activity value is 0/1; assay type: functional, Mus musculus
[17] = Antiepileptic activity in male CF1 mice 30 min after administration measured in neurological toxicity (Tox) test at a dose of 30 mg/kg (no. of animals treated /protected); activity value is 0/4; assay type: functional, Mus musculus
[18] = Antiepileptic activity in male CF1 mice 0.5 hr after oral administration measured in maximum electroshock seizure(MES) test at a dose of 50 mg/kg (no. of animals treated /protected); activity value is 4/4; assay type: functional, Mus musculus
[19] = Antiepileptic activity in male CF1 mice 4 hr after oral administration measured in neurological toxicity (Tox) test at a dose of 50 mg/kg (no. of animals treated /protected); activity value is 0/4; assay type: functional, Mus musculus
[20] = Oral dose producing neurotoxic effects in 50% of rats; assay type: ADME, organism-based; conditions: rat, in vivo
Method in brief: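 Phase VI screen in male Sprague-Dawley rats dosed orally. MES protection and rotorod toxicity were scored as animals responding over animals tested at 0.25, 0.5, 1, 2 and 4 h.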

[21] = Antiepileptic activity in male CF1 mice 0.25 hr after oral administration measured in maximum electroshock seizure(MES) test at a dose of 50 mg/kg (no. of animals treated /protected); activity value is 2/4; assay type: functional, Mus musculus
[22] = Antiepileptic activity in male CF1 mice 1 hr after oral administration measured in maximum electroshock seizure(MES) test at a dose of 50 mg/kg (no. of animals treated /protected); activity value is 3/4; assay type: functional, Mus musculus
[23] = Antiepileptic activity in male CF1 mice 30 min after administration measured in neurological toxicity (Tox) test at a dose of 300 mg/kg (no. of animals treated /protected); activity value is 0/8; assay type: functional, Mus musculus
[24] = Antiepileptic activity in male CF1 mice 0.25 hr after oral administration measured in neurological toxicity (Tox) test at a dose of 50 mg/kg (no. of animals treated /protected); activity value is 0/4; assay type: functional, Mus musculus
[25] = Antiepileptic activity in male CF1 mice 30 min after administration measured in maximum electroshock seizure(MES) test at a dose of 300 mg/kg (no. of animals treated /protected); activity value is 0/1; assay type: functional, Mus musculus
[26] = Antiepileptic activity in male CF1 mice 2 hr after oral administration measured in neurological toxicity (Tox) test at a dose of 50 mg/kg (no. of animals treated /protected); activity value is 0/4; assay type: functional, Mus musculus
[27] = Dose elevating electroshock induced seizure by 20% in CF1 mice after ip administration.; assay type: functional, Mus musculus
Method in brief: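 In CF1 male mice (ca. 24–34 g), compound was given ip in 0.5% methylcellulose. The current giving hind limb extension in 50% of mice was found by the up-and-down method, with 15–25 mice per group and a vehicle control group run with each experimental group. At least three doses were tested. The dose raising threshold current by 20% was taken from a plot of dose against % threshold increase.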

[28] = Time of peak anticonvulsant effect in CF1 MICE after ip administration.; assay type: functional, Mus musculus
Method in brief: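 Male CF1 mice (ca. 24–34 g), compound in 0.5% methylcellulose suspension given ip or po; time (h) at which MES protection (against tonic hind limb extension) peaked was recorded and used for ED50 determination.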

[29] = Antiepileptic activity in male CF1 mice 4 hr after oral administration measured in maximum electroshock seizure(MES) test at a dose of 50 mg/kg (no. of animals treated /protected); activity value is 2/4; assay type: functional, Mus musculus
[30] = Antiepileptic activity in male CF1 mice 2 hr after oral administration measured in maximum electroshock seizure(MES) test at a dose of 50 mg/kg (no. of animals treated /protected); activity value is 2/4; assay type: functional, Mus musculus
[31] = Protective index was measured as TD50/ED50 in rat on oral administration; assay type: ADME, organism-based; conditions: in vivo, read-out: PI
[32] = Antiepileptic activity in male CF1 mice 4 hr after administration measured in neurological toxicity (Tox) test at a dose of 300 mg/kg (no. of animals treated /protected); activity value is 0/4; assay type: functional, Mus musculus
[33] = Dose protecting 50% of the mice from tonic hind limb extension at the time of […] after ip administration.; assay type: functional; conditions: Mus musculus, Hindlimb
Method in brief: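 Phase II quantification in CF1 male mice (ca. 24–34 g), dosing ip or po in 0.5% methylcellulose suspension. ED50 is protection from tonic hind limb extension in MES. TD50 is rotorod neurotoxicity. Both were read at time of peak effect and derived by Litchfield–Wilcoxon with 95% confidence limits.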

[34] = Antiepileptic activity in male CF1 mice 0.5 hr after oral administration measured in neurological toxicity (Tox) test at a dose of 50 mg/kg (no. of animals treated /protected); activity value is 0/4; assay type: functional, Mus musculus
[35] = Antiepileptic activity in male CF1 mice 1 hr after oral administration measured in neurological toxicity (Tox) test at a dose of 50 mg/kg (no. of animals treated /protected); activity value is 0/4; assay type: functional, Mus musculus

COC(=O)C1C(=O)C=C(NCc2ccc(Cl)cc2)CC1C (configuration not stated)
Activity [1]: 0
Activity [2]: 1
Activity [3]: 1
Activity [4]: 0
Activity [5]: 1
Activity [6]: 0
Dose [7]: >100 mg/kg

COC(=O)C1C(=O)C=C(Nc2ccc(C)cc2)CC1C (configuration not stated)
Activity [2]: 1
Activity [4]: 0
Activity [8]: 2
Activity [9]: 0
Activity [10]: 0
Activity [11]: 0
Activity [12]: 0
Activity [13]: 1
Dose [7]: <=100 mg kg-1
Activity [14]: 0
Activity [15]: 0
Activity [16]: 0
Activity [17]: 0

COC(=O)C1C(=O)C=C(NCc2ccc(F)cc2)CC1C (configuration not stated)
Activity [18]: 4
Activity [19]: 0
TD50 [20]: > 230 mg/kg
Activity [21]: 2
Activity [22]: 3
Activity [23]: 0
Activity [24]: 0
Activity [25]: 0
Activity [26]: 0
Dose [27]: 10 mg/kg
TPE [28]: 0.5
Activity [29]: 2
Activity [30]: 2
Activity [5]: 1
selectivity ratio [31]: 4.7
Activity [32]: 0
ED50 [33]: 159 mg/kg
Activity [34]: 0
Dose [7]: >100 mg/kg
Activity [14]: 0
Activity [35]: 0
Activity [15]: 0
